Here are results for 57 sequences from the array DNA melting data of Ke et al. (doi:10.1101/2024.01.08.574731).

Data set [1] is described as follows: folding enthalpy; higher = less favourable; fluorescence melt of hairpins on a sequencing array, two-state fit. Particulars: sodium 0.088 M. In a few lines: (§1)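 In 50 mM Na-HEPES pH 8.0 containing 25 mM NaCl, hairpins from the library on a sequenced MiSeq flow cell were imaged for Cy3 fluorescence at 2.5 °C steps up to 60 °C, with Cy3 and quencher oligos annealed. After normalisation to pre-quench Cy3 and to control constructs, two-state fits with bootstrapping gave melting temperature and folding enthalpy. Four replicates were combined by inverse-variance weighting, and fitted temperatures were shifted up by 9.35 °C to match UV melts.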

The nature of data set [2]: melting temperature; fluorescence melt of hairpins on a sequencing array, two-state fit, raised by 9.35 °C to match UV melts. Conditions: sodium 0.088 M. In a few lines:
as §1

For GATCCACGAAAGTGAATC (((.(((....))).))), the folding enthalpy in data set [1] is -24.2 kcal/mol. Moreover, the Tm in data set [2] is 42.4 °C.

With GATCCACGAAAGTGATC (((.(((....)))))), the folding enthalpy in data set [1] is -21.4 kcal/mol. For the same sequence, the Tm in data set [2] was determined as 41.3 °C.

For the sequence GATCCACGAAAGTGTATC (((.(((....))).))), in data set [1], the folding enthalpy was -24.2 kcal/mol. In data set [2], the Tm came to 37.6 °C.

Consider GATCCACGCCTGGATC ((((((....)))))), for which, in data set [1], the folding enthalpy was -36.9 kcal/mol. The Tm in data set [2] amounted to 52.3 °C.

In the case of GATCCACGTCTGGATC ((((((....)))))), the folding enthalpy in data set [1] is -38.3 kcal/mol. Moreover, the Tm in data set [2] is 49.5 °C.

As for GATCCACTACTGGATC ((((((....)))))), the folding enthalpy in data set [1] was -35.5 kcal/mol. Moreover, in data set [2], the Tm worked out at 49.7 °C.

Take GATCCACTAGTGGATC ((((((....)))))): the folding enthalpy in data set [1] is -40.6 kcal/mol. Moreover, the Tm in data set [2] came out at 62.3 °C.

In the case of GATCCACTATGGATC ((((((...)))))), the folding enthalpy in data set [1] was -30.6 kcal/mol. The Tm in data set [2] was determined as 52.7 °C.

Regarding GATCCAGAACTGGATC ((((((....)))))), the folding enthalpy in data set [1] was -37.6 kcal/mol. Further, the Tm in data set [2] is 56.4 °C.

GATCCAGAAGTGGATC ((((((....)))))): the folding enthalpy in data set [1] is -35.5 kcal/mol. In data set [2], the Tm amounted to 52.1 °C.

With GATCCAGAATTGGATC ((((((....)))))), the folding enthalpy in data set [1] is -34.7 kcal/mol. Moreover, the Tm in data set [2] came out at 57.2 °C.

Take GATCCAGACTGGATC ((((((...)))))): the folding enthalpy in data set [1] was -36.9 kcal/mol. Further, the Tm in data set [2] stood at 52 °C.

As for GATCCAGAGGTGGATC ((((((....)))))), the folding enthalpy in data set [1] was -28.5 kcal/mol. For the same sequence, the Tm in data set [2] turned out to be 47.8 °C.

Take GATCCAGCCATGGATC ((((((....)))))): in data set [1], the folding enthalpy is -38.8 kcal/mol. Further, the Tm in data set [2] stood at 58.7 °C.

For GATCCAGCCCTGGATC ((((((....)))))), the folding enthalpy in data set [1] is -48 kcal/mol. Further, in data set [2], the Tm was found to be 54.1 °C.

Turning to GATCCAGCGGTGGATC ((((((....)))))), the folding enthalpy in data set [1] was -44.3 kcal/mol. Also, the Tm in data set [2] worked out at 50.8 °C.

As to GATCCAGCGTGGATC ((((((...)))))), the folding enthalpy in data set [1] is -27.4 kcal/mol. Further, the Tm in data set [2] was 50.5 °C.

As for GATCCAGCGTTGGATC ((((((....)))))), the folding enthalpy in data set [1] is -44.2 kcal/mol. Besides, in data set [2], the Tm stood at 49.6 °C.

On to GATCCAGCTCTGGATC ((((((....)))))), for which the folding enthalpy in data set [1] is -41.1 kcal/mol. In addition, the Tm in data set [2] amounted to 54 °C.

GATCCAGGACTGGATC ((((((....)))))): in data set [1], the folding enthalpy was -41.1 kcal/mol. Besides, the Tm in data set [2] came to 56.2 °C.

Regarding GATCCAGGGTTGGATC ((((((....)))))), the folding enthalpy in data set [1] is -34.2 kcal/mol. Moreover, the Tm in data set [2] worked out at 50.8 °C.

With GATCCAGGTATGGATC ((((((....)))))), the folding enthalpy in data set [1] is -35.1 kcal/mol. For the same sequence, in data set [2], the Tm came to 58 °C.

GATCCAGGTCTGGATC ((((((....)))))): in data set [1], the folding enthalpy is -37.4 kcal/mol. The Tm in data set [2] came out at 55 °C.

Turning to GATCCAGTATGGATC ((((((...)))))), in data set [1], the folding enthalpy was -39.8 kcal/mol. Moreover, the Tm in data set [2] turned out to be 60.1 °C.

As for GATCCAGTCCTGGATC ((((((....)))))), in data set [1], the folding enthalpy was -44.6 kcal/mol. The Tm in data set [2] was 56.5 °C.

In the case of GATCCAGTTCTGGATC ((((((....)))))), in data set [1], the folding enthalpy is -39.6 kcal/mol. Besides, the Tm in data set [2] is 55.5 °C.

Turning to GATCCATAGATGGATC ((((((....)))))), the folding enthalpy in data set [1] was -33.5 kcal/mol. Also, the Tm in data set [2] was found to be 51.2 °C.

Take GATCCATCCTTGGATC ((((((....)))))): the folding enthalpy in data set [1] is -44.2 kcal/mol. Besides, the Tm in data set [2] is 53.6 °C.

As for GATCCATCGGTGGATC ((((((....)))))), in data set [1], the folding enthalpy was -39.5 kcal/mol. Besides, in data set [2], the Tm came to 50.6 °C.

Turning to GATCCATCGTGGATC ((((((...)))))), the folding enthalpy in data set [1] was -36.9 kcal/mol. The Tm in data set [2] was determined as 50.8 °C.

Regarding GATCCATCGTTGGATC ((((((....)))))), the folding enthalpy in data set [1] was -43.1 kcal/mol. Also, the Tm in data set [2] was 51.7 °C.

Take GATCCATGGTGGATC ((((((...)))))): the folding enthalpy in data set [1] is -36 kcal/mol. Further, the Tm in data set [2] was 50.6 °C.

With GATCCATTAATGGATC ((((((....)))))), in data set [1], the folding enthalpy is -38.7 kcal/mol. Also, the Tm in data set [2] stood at 54.8 °C.

For the sequence GATCCATTACTGGATC ((((((....)))))), the folding enthalpy in data set [1] is -29.9 kcal/mol. Further, the Tm in data set [2] was found to be 51.1 °C.

Turning to GATCCATTAGTGGATC ((((((....)))))), the folding enthalpy in data set [1] was -36.8 kcal/mol. Besides, in data set [2], the Tm was determined as 53 °C.

For the sequence GATCCATTGATGGATC ((((((....)))))), in data set [1], the folding enthalpy is -40.5 kcal/mol. The Tm in data set [2] is 53.5 °C.

Turning to GATCCATTTGTGGATC ((((((....)))))), the folding enthalpy in data set [1] was -44.5 kcal/mol. The Tm in data set [2] came out at 54.7 °C.

With GATCCCAATAGGGATC ((((((....)))))), the folding enthalpy in data set [1] was -36.5 kcal/mol. In addition, the Tm in data set [2] amounted to 64.8 °C.

On to GATCCCAATCGGGATC ((((((....)))))), for which the folding enthalpy in data set [1] was -40.2 kcal/mol. In addition, in data set [2], the Tm came out at 61.6 °C.

Regarding GATCCCAATTGGGATC ((((((....)))))), the folding enthalpy in data set [1] was -38.2 kcal/mol. The Tm in data set [2] came to 61.5 °C.

Turning to GATCCCACTCGGGATC ((((((....)))))), the folding enthalpy in data set [1] was -38.1 kcal/mol. Also, in data set [2], the Tm is 61.8 °C.

On to GATCCCAGACGGGATC ((((((....)))))), for which the folding enthalpy in data set [1] is -37.1 kcal/mol. Moreover, in data set [2], the Tm stood at 58.6 °C.

Regarding GATCCCAGAGGGGATC ((((((....)))))), the folding enthalpy in data set [1] was -32.2 kcal/mol. Further, the Tm in data set [2] was found to be 60.9 °C.

As for GATCCCAGCAGGGATC ((((((....)))))), the folding enthalpy in data set [1] is -34.6 kcal/mol. The Tm in data set [2] was determined as 66.3 °C.

Regarding GATCCCAGCTGGGATC ((((((....)))))), the folding enthalpy in data set [1] is -46.9 kcal/mol. Also, the Tm in data set [2] was found to be 62.3 °C.

Turning to GATCCCAGGAGGGATC ((((((....)))))), the folding enthalpy in data set [1] was -32.2 kcal/mol. In addition, in data set [2], the Tm was 59.9 °C.

Regarding GATCCCAGGCGGGATC ((((((....)))))), the folding enthalpy in data set [1] is -34 kcal/mol. In addition, the Tm in data set [2] came to 61.1 °C.

As for GATCCCAGGTGGGATC ((((((....)))))), the folding enthalpy in data set [1] is -37 kcal/mol. The Tm in data set [2] stood at 60.1 °C.

On to GATCCCATCGGGGATC ((((((....)))))), for which the folding enthalpy in data set [1] was -31.1 kcal/mol. For the same sequence, the Tm in data set [2] was 59.9 °C.

GATCCCCAATGGGATC ((((((....)))))): the folding enthalpy in data set [1] is -34.5 kcal/mol. Further, the Tm in data set [2] turned out to be 59.7 °C.

Turning to GATCCCCACAGGGATC ((((((....)))))), in data set [1], the folding enthalpy was -23 kcal/mol. Moreover, in data set [2], the Tm amounted to 66.4 °C.

On to GATCCCCAGAGGGATC ((((((....)))))), for which, in data set [1], the folding enthalpy is -31.7 kcal/mol. Also, the Tm in data set [2] was 59.8 °C.

For GATCCCCAGCGGGATC ((((((....)))))), in data set [1], the folding enthalpy was -30.7 kcal/mol. In addition, the Tm in data set [2] came out at 59.8 °C.

GATCCCCATTGGGATC ((((((....)))))): the folding enthalpy in data set [1] is -37.6 kcal/mol. Besides, the Tm in data set [2] was 59.6 °C.

For GATCCCCCTTGGGATC ((((((....)))))), the folding enthalpy in data set [1] was -39.8 kcal/mol. In addition, the Tm in data set [2] stood at 57.7 °C.

For the sequence GATCCCCGATGGGATC ((((((....)))))), the folding enthalpy in data set [1] was -34.5 kcal/mol. Further, the Tm in data set [2] amounted to 60.9 °C.

On to GATCCCGAAAGGGTTATC ((((((....)))..))), for which the folding enthalpy in data set [1] was -8.18 kcal/mol. Further, in data set [2], the Tm came out at 27.5 °C.
